These results are taken from PMC6106105 (Journal of the Endocrine Society, 2018).

Where two headings read alike, the source gives them in different places. Numbered stars: 1 amine (or outer) side, 2 acyl side, 3 side chain; on linkers, the order of the positions; unused ones are H or OH. Square brackets hold non-standard residues; d marks the D form. Side chains are listed from the residue outwards. Peptide text beside a SMILES is read from it. * marks the point of attachment. Ethylenediamine = C(CN[*:2])N[*:1]; Hyp = O=C(O)[C@@H]1C[C@@H](O)CN1; Phg = N[C@H](C(=O)O)c1ccccc1; CO = O=C([*:1])[*:2]; Bn = c1ccc(C*)cc1

For assay [1], the target named is T1, rat Sstr2A (Rattus norvegicus, UniProt P30680). The assay is classed as cell-based. To be noted: for Emax: read-out: cAMP Emax.
T1 sequence (P30680 whole entry): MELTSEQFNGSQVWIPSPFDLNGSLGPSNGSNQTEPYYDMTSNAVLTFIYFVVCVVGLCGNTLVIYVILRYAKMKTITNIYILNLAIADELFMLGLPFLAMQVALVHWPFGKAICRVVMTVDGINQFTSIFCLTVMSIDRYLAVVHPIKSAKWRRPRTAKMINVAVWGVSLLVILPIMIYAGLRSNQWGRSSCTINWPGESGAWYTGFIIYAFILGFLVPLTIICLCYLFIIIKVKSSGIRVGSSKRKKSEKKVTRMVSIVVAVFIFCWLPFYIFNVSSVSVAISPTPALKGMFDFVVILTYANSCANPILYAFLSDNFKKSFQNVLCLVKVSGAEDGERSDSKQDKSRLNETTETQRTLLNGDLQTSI
The target in assay [2] is T1, rat Sstr2A. As to the kind of experiment: Sstr2A receptor internalization, cell surface ELISA in GH12C1-Sstr2A cells. To be noted: for Emax: read-out: Internalization Emax. Format: cell-based.
The target of assay [3] is T1, rat Sstr2A. As to the kind of experiment: Membrane potential. Format: cell-based. To be noted: read-out: Hyperpolarization Emax.
The subject of assay [4] is GH4C1 cells. As to the kind of experiment: Membrane potential. Format: cell-based, rat. The following applies: for hyperpolarization response (agonist, in words): 100 nM (Fig. 3A). Summed up:
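Rat GH4C1 cells grown in F12 with 12.5% horse serum and 2.5% FBS, plated 150,000/well on poly-D-ornithine. Loaded 30 min with FLIPR Membrane Potential blue dye in HEPES-buffered saline, pH 7.4, then equilibrated 15 min at 37°C. After 30 s baseline, agonist was added and fluorescence read for 180 s (ex 530/em 565 nm). Output was F1/F0 minus control trace, averaged over three wells.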

`C[C@@H](O)[C@@H]1NC(=O)[C@H](CCCCN)NC(=O)[C@@H](Cc2c[nH]c3ccccc23)NC(=O)[C@H](Cc2ccccc2)NC(=O)[C@@H](NC(=O)[C@H](N)Cc2ccccc2)CSSC[C@@H](C(=O)N[C@H](CO)[C@@H](C)O)NC1=O` [Octreotide, octreotide]: the Emax in assay [1] and in assay [2] was 100% in each case. Moreover, the Emax at 0.1 µM in assay [3] came out at 107%. For the same molecule, the “hyperpolarization response (agonist, in words)” value in assay [4] is “equivalent to that of SS14”.

Regarding `NCCCC[C@@H]1NC(=O)[C@@H](Cc2c[nH]c3ccccc23)NC(=O)[C@H](c2ccccc2)NC(=O)[C@@H]2C[C@@H](OC(=O)NCCN)CN2C(=O)[C@H](Cc2ccccc2)NC(=O)[C@H](Cc2ccc(OCc3ccccc3)cc2)NC1=O` [SOM230, pasireotide diaspartate] (cyclo([Hyp]([CO-Ethylenediamine])[Phg][dW]KY(Bn)F); ring closure inferred), in assay [1], a half-maximal response (EC50) required 58 ± 7 nM and the Emax turned out to be 100%. Besides, in assay [2], the affinity, expressed as Kd, was 243 ± 63 nM and the Emax is 5%. Moreover, in assay [2] (SOM230 2 µM, 5-minute pretreatment, kept present throughout), the “shift in SS14 potency for receptor internalization after SOM230 pretreatment (Schild-plot analysis)” value worked out at 8.7 fold. Besides, the Emax at 1 µM in assay [3] is 5%.

Consider `C[C@H](N)C(=O)NCC(=O)N[C@H]1CSSC[C@@H](C(=O)O)NC(=O)[C@H](CO)NC(=O)[C@H]([C@@H](C)O)NC(=O)[C@H](Cc2ccccc2)NC(=O)[C@H]([C@@H](C)O)NC(=O)[C@H](CCCCN)NC(=O)[C@H](Cc2c[nH]c3ccccc23)NC(=O)[C@H](Cc2ccccc2)NC(=O)[C@H](Cc2ccccc2)NC(=O)[C@H](CC(N)=O)NC(=O)[C@H](CCCCN)NC1=O` [SS14, Somatostatin], for which the Emax in assay [1] and in assay [2] was 100% in each case. In assay [3], the Emax at 0.1 µM was 100%.

As for “Des-AA^1,2,5-[DTrp^8,IAmp^9,^125ITyr^11]-Cbm-SRIF [Rivier #27]”, in assay [4], the “hyperpolarization response (agonist, in words)” value was “largely ineffective”.

“H-p-Chloro-Phe-D-Cys-β-(3-pyridyl)-Ala-D-Trp-Lys-tBu-Gly-Cys-2-Nal-NH2 trifluoroacetate salt [PRL-2915]”: the “effect on hyperpolarization response produced by SS14” value in assay [4] (PRL-2915 (1 µM), SS14 (1 µM), 15 minutes pretreatment) was “eliminated most of the hyperpolarization response”.

By Emax is commonly meant the size of the effect at its maximum, as opposed to the concentration needed. By EC50 is commonly meant the concentration needed to bring the measured effect to its halfway point. Read a low EC50 as an effect from little substance. A word on the Kd: it is the equilibrium constant for the complex coming apart. Read a low Kd as a tighter complex.
